Source: the EternaBench riboswitch data

Test system: MS2 coat protein
Assay: apparent Kd, MS2 coat protein; higher = weaker binding; RNA-MaP array; FMN 200 µM where present
Outline: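 Each design was made on Illumina sequencing-chip clusters by stalled E. coli RNA polymerase and titrated with SNAP-549-labelled MS2 coat protein from 0.7 or 1.5 nM, doubling to 3 µM, in the absence and then the presence of constant ligand. The buffer was 100 mM Tris-HCl pH 7.5, 80 mM KCl, 4 mM MgCl2, BSA, DTT, yeast tRNA and Tween-20. The apparent Kd is the median of filtered per-cluster fits of binding curves, with green signal normalised to red-channel RNA signal and control-cluster median Fmax.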

[1] = designed as: ON switch for flavin mononucleotide, no ligand
[2] = ligand present: flavin mononucleotide, designed as: ON switch for flavin mononucleotide
[3] = designed as: OFF switch for flavin mononucleotide, no ligand
[4] = ligand present: flavin mononucleotide, designed as: OFF switch for flavin mononucleotide

Sequence	apparent Kd [1]	apparent Kd [2]	apparent Kd [3]	apparent Kd [4]
AUUAUUGACAUAGGAUAUUGUUACAUGAGGAUCACCCAUGUUAUUUGGGAACUAGGAAUAUUUUACAAGAAGGAUGUUGUUACA	101 nM	81.3 nM	–	–
AUUAUUUACAUAGGAUAUUGUUACAUGAGGAUCACCCAUGUUUUCAUGGUAUUAAUAUAUUAUUUCAAGAAGGAUGUAGUUACA	37.4 nM	20.9 nM	–	–
AUUAUUUUGUAGAAGGACGACUAUUAAUAUAUCGUAGGAUAUACUAUUUACAUGAGGAUCACCCAUGUUUAAAUGGAACAAUGU	–	–	4.99 nM	6.23 nM
AUUCCCGGUGUUAGGAUAUCCAACGCCCACGCGAUGGAGAAGGGACAUGAGGAUCACCCAUGUAGAGCUGCAUC	–	–	14.3 nM	14.5 nM
AUUGUAGUUGUGAGGAUAUCGUUGAUUUUUUGAAACGAGAAGGCACAUGAGGAUCACCCAUGUUAGUUGUUGGU	–	–	84 nM	212 nM
AUUGUGUGAGGAUAUUAGUAGUAGAUAAAUGGAGUUGUAACUGAGAAGGCACAUGAGGAUCACCCAUGUUCCUU	–	–	18.7 nM	24.6 nM
AUUUAAAUGUCAGGAUAUGUUAGUUUAUACAUAGUAGAAGGGAUAAUUAUACUCAUGUACAUGAGGAUCACCCAUGUUAAAUCA	212 nM	98.5 nM	–	–
AUUUAGAGAGGAUAUAUAAAGUGAAACAUGAGGAUCACCCAUGUAAUUUUAUGGAUGUAAAUAGAAGGCUCAUUUU	–	–	38.2 nM	29.4 nM
AUUUAUGGCCAGAAGGACAUGAGGAUCACCCAUGUAGGAUAUGGACGAUUUUGCUCGGCGGUUUGUUUACGAAGCACCGGUGGU	12.8 nM	6.91 nM	–	–
AUUUAUUAGUAAGGAUAUACUAGCGAUUAGCUUGUAGAAGGUACAGUCUUAUGUAUAGCAUGUUAACAUGAGGAUCACCCAUGU	23.2 nM	13.1 nM	–	–
AUUUGUAACCAGAAGGACAUGAGGAUCACCCAUGUAGGAUAUGGGCUUCUCAGGGCUGAGGAGUGAUCCCACAGGGACUUACGG	117 nM	18 nM	–	–
AUUUUUUAUGUAGGAUAUGCUUGUGGUAAGAUAGCAGAAGGACAUGAGGAUCACCCAUGUUAAUGAUAGAGAUUUUAGGUUGGU	–	–	42.6 nM	69.2 nM
CAAAGGACAGGAUAUGCGAGGGAGCCCGUGCAGGUCGCCCAACAUGAGGAUCACCCAUGUAGAAGGGUCAAAAC	–	–	32.8 nM	25.8 nM
CAACCGUUGCAGAAGGUUAAAUAAAUCAACUUAUGGACAACAUGAGGAUCACCCAUGUUUUUGUUGAAGGAUAUGCAAGGGUUG	–	–	6.25 nM	5.85 nM
CAACUGGCACAGAAGGGUGACAUGAGGAUCACCCAUGUAGCGUGGCACUCAGGAGGAGCCACGCCACAGGAUAUGUGCGGGCAC	42.3 nM	78.4 nM	–	–
CAAUGGUUCCUUAUACUCUCGUCACAUGAGGAUCACCCAUGUAGAAGGCAGCCGGGCUGUCAGGCUGAGGAUAUACAUUUAAAA	–	–	17.8 nM	54.9 nM
CAAUUACAUGAGGAUCACCCAUGUCAGGAUAUGCGAAUUACCAGAUGAAACUUAAUAAGCAGAAGGGACUACAA	–	–	36.3 nM	49.6 nM
CAAUUCCGAGGAUAUACAUGAGGAUCACCCAUGUCGGGCCUCAGCGUUUAGCGCCUAAGUAGAAGGUGGGUUUC	–	–	42.9 nM	40.4 nM
CAAUUGGCACAGAAGGGUGACAUGAGGAUCACCCAUGUAGCGUGGCACUCAGGAGAAGCCACGCCACAGGAUAUGUGCGGGCAC	34.6 nM	41.6 nM	–	–
CAAUUUAGCGAGAAGGAGCGCCCGUAGGUACAUGAGGAUCACCCAUGUCCUUUGUGCUCUACGCGCUAGGAUAUCGAGAAACAG	–	–	13.5 nM	98.7 nM
CAAUUUAUAGCAGGAUAUAUAAUACAAUGAUUAAUAGAAGGGUUUAAUACAUGAGGAUCACCCAUGUCAUGUGUCAUAAUAACC	–	–	33.4 nM	28.8 nM
CACAAUCUAUCUGAGGAUAUCAUGAAAAAAACAUGAGGAUCACCCAUGUGCAGGAAAACUGCAUAUGAGAAGGCAGAUAGAUUGG	658 nM	28.3 nM	–	–
CACACAUGAGGAUCACCCAUGUCGUGGGCGGAAAACUGUGCACAGGAUAUGGUGAGUGCAACUCACCAGAAGGGUGGUCAGGAA	122 nM	63 nM	–	–
CACCGUAACUGAGGAUAUCAAACAUGAGGAUCACCCAUGUAAUAAAUGAGAAUUUCGAAUGUACCUGAGAAGGCAGAAACCGGC	–	–	38 nM	48.3 nM
CACGGAUAGUAGAAGGGUGACAUGAGGAUCACCCAUGUACACAUGCGUAUUAAAGUAUGUGAUCCACAGGAUAUACUAUCCGUG	776 nM	93.8 nM	–	–
CACGGCUUAGGAUAUACAUGAGGAUCACCCAUGUGGGAAAGCCAAGGCGUGGUAAAGUGUAGAAGGAAGAAGGA	–	–	13.4 nM	14.9 nM
CACUCACAUGAGGAUCACCCAUGUCCUAGCAGGUCAGGAUAUAGCUCGGAUGCGUUGAGUCUAGAAGGGACAGGUU	184 nM	63.6 nM	–	–
CACUGCAAUGUAGGAUAUCGACUGGAUAACAGUCGAGAAGGACAUGAGGAUCACCCAUGUAAUCCUAAUAAUAAAUAAGCAGUG	–	–	12.1 nM	17.8 nM

Sequence	apparent Kd [1]	apparent Kd [2]	apparent Kd [3]	apparent Kd [4]
CACUGCAAUGUAGGAUAUCGACUGGAUAACAGUCGAGAAGGACAUGAGGAUCACCCAUGUACUUUGAGUGAAUAAUAAGCAGUG	–	–	16.5 nM	59.7 nM
CACUGCAAUGUAGGAUAUCGACUGGAUAACAGUCGAGAAGGACAUGAGGAUCACCCAUGUCAUCCUAAUAAUAAAUAAGCAGUG	–	–	15.3 nM	19.1 nM
CAGAAGUCAGGAUAUCCUGCUCGUCACUUGCGUGAUGAGUAGGAGAAGGGACAUGAGGAUCACCCAUGUAAAGU	–	–	68.9 nM	95 nM
CAGACCUACGCAGGAUAUCUUGGGUGUUUCAUGGCAAGAGUCGGUACAUGAGGAUCACCCAUGUAAGAGAAGGGCGUUGCUAAA	–	–	404 nM	83 nM
CAGCACGGAAACAAAGUCUUCGGACAUGAGGAUCACCCAUGUGAGGAUAUGCCUACUAAAAGUAGGCAGAAGGCACGCGUGCUG	–	–	17.1 nM	62.6 nM
CAGCCCUGAGGAUAUCCAUCCUUGUACAUGAGGAUCACCCAUGUUCUCCUCUGGGCUUUGGGAGAAGGCAGGUAUC	–	–	59.6 nM	58.7 nM
CAGCCCUGAGGAUAUCCAUCCUUGUACAUGAGGAUCACCCAUGUUUUCCUCUGGGCUUUUGGAGAAGGCAGGUAUC	–	–	78.3 nM	82.3 nM
CAGCCCUGAGGAUAUCCCUACUUGUACAUGAGGAUCACCCAUGUUCUCCUCUGGGCUUCGGGAGAAGGCAGGUCUC	–	–	14.6 nM	16.8 nM
CAGCCCUGAGGAUAUCUCAUCUCGCACAUGAGGAUCACCCAUGUUCUUCUCUGGGUUUCGAGAGAAGGCAGGCCUC	–	–	586 nM	434 nM
CAGCGAAAGCUGAAUCUGUAGAGAGAGGAUAUACGUCAUAAGGUGCAAACAUGAGGAUCACCCAUGUAGAAGGCUCUCUACAGU	–	–	55.8 nM	460 nM
CAGCGAAAGUAGAAGGCAGUACUGUUACAGUACUGAGGAUAUACAUGAGGAUCACCCAUGUAAUAAAGCUGGAAAUAUAUAAUU	–	–	6.41 nM	7.33 nM
CAGCGAUAGCUGAACAAUCUAUCUGAGGAUAUUCAUAAAACAUGAGGAUCACCCAUGUGAAAUUGGGAGAAGGCAGAUAGAUUG	7.7 nM	4.42 nM	–	–
CAGCGCUGUCGAGAGGAUAUGCGGUGAUGGACAUGAGGAUCACCCAUGUUAGCGAUAGCAUUACGGUAGAAGGCUCUACAGCUGC	239 nM	14.2 nM	–	–
CAGCGCUGUUGAGAGGAUAUGCGGUGAUGGACAUGAGGAUCACCCAUGUUAGCGAUAGCAUUACGGUAGAAGGCUCUACAGCUGC	18.5 nM	12.3 nM	–	–
CAGCUACCCAGUAUGGGUAUUUUUACAGAAGGCCAGGCACAUGAGGAUCACCCAUGUCAAGUUAUGGAGGAUAUGUUAGUGUAU	8.25 nM	4.76 nM	–	–
CAGGAUAGAGGAUAUACAUAGAUACAGAUUCGUGUAAUCCUACAUGAGGAUCACCCAUGUAGAAGGCUAUCCUG	–	–	14.8 nM	28.5 nM
CAGGCCUUAGGAUAUACACGGUGUCGAACGAGCUCCUACACACAUGAGGAUCACCCAUGUAGAAGGAAGGGAUA	–	–	24.6 nM	32 nM
CAGGCGGAGUCAGGAUAUGCACGGUGGACCUAUGACAUGAGGAUCACCCAUGUUACUACGCCUCAGCAGAAGGGACAACCUCCU	88.8 nM	7.87 nM	–	–
CAGGUAGACUGAGGAUAUACAAUAAACAGCUAGUCUAUCUAGCUGCCCACAUGAGGAUCACCCAUGUAGAAGGCAGUCUGCCUG	–	–	18.1 nM	52.5 nM
CAGGUAGACUGAGGAUAUACAAUAAACAGCUAGUCUAUCUAGCUGUCCACAUGAGGAUCACCCAUGUAGAAGGCAGUCUGCCUG	–	–	18.9 nM	42 nM
CAGGUAGACUGAGGAUAUACACUAAACAGCUAGUCUAUCUAGCUGCCUACAUGAGGAUCACCCAUGUAGAAGGCAGUCUGCCUG	–	–	15.8 nM	18.2 nM
CAGGUCUGAGGAUAUCCAUCUUCAUACAUGAGGAUCACCCAUGUUUACCUCUGGGUUUUCGGAGAAGGCAGUUUUU	–	–	354 nM	397 nM
CAGGUCUGAGGAUAUCCAUCUUCAUACAUGAGGAUCACCCAUGUUUCCCUCUGGGUUUUCGGAGAAGGCAGUUUUU	–	–	358 nM	293 nM
CAGUACUGAGGAUAUACAUGAGGAUCACCCAUGUGCUCUAGCUAGGAUACUAGCAUUAGUAGAAGGCAGUACUG	–	–	15 nM	136 nM
CAGUACUGAGGAUAUACAUGAGGAUCACCCAUGUGCUUUAGCUAGGAUACUAGCAUUAGUAGAAGGCAGUACUG	–	–	12.3 nM	21.5 nM
CAGUACUGAGGAUAUACAUGAGGAUCACCCAUGUGUCCUAGCUAGGAAACUAGCAUUAGUAGAAGGCAGUACUG	–	–	18.9 nM	300 nM
CAGUACUGAGGAUAUACAUGAGGAUCACCCAUGUGUUCCAGCUAGGAAACUAGCAAAGGUAGAAGGCAGUACUG	–	–	23.8 nM	521 nM
